This excerpt belongs to a sample that is enriched for hits.
UPR CHOP act = activators of apoptotic arm of unfolded protein response (CHOP); CHO-CHOP luciferase reporter, UPR activation, luminescence; percent of tunicamycin response over DMSO baseline; activation, % at 10 µM; actives 0.34% (n = 330,000);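 active = at 10 µM dose, activation of 40% or more, normalized to positive control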
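Evaluation: % reporter activation, DMSO baseline versus tunicamycin full activation; System: CHO-CHOP luciferase reporter cell line; Input: 500 cells/well; Incubation: 6 h compound treatment, 37 °C; Measured by: Steady-Glo luciferase luminescence; Dosing: one dose, 10 µM in 0.5% DMSO; Buffer or medium: F12 medium, 10% FBS; Benchmarks: positive tunicamycin 10 µg/mL, negative DMSO alone.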
Beta2AR agonist = activates human beta-2 adrenergic receptor causing internalization; Am2.2-beta2AR cells, FAP receptor internalization, flow cytometry; response, % (concentration not given with the values); actives 0.43% (n = 340,000); AID 504454;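 active = response above a set limit, near 3 SD of response in nonfluorescent compounds, cut at about 42% in these data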
Target sequence (P07550 whole entry, looked up): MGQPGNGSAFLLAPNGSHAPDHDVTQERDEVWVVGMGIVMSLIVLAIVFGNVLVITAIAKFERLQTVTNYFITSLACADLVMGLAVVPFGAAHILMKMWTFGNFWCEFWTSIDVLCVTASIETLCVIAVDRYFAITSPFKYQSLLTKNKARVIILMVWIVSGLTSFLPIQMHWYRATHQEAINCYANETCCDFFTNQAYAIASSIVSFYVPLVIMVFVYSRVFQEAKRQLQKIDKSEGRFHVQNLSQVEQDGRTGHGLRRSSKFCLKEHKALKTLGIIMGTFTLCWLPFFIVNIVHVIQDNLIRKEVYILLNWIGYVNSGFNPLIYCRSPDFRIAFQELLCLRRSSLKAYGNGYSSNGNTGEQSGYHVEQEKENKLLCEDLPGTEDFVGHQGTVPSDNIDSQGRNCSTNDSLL
VLA-4 inh = inhibition in a human VLA-4 binding assay. P13612. VLA-4 expressing cells, ligand binding flow cytometry. inhibition, % (about 7 µM as worked out from the volumes in the protocol). actives 0.2% (n = 330,000); in the data active = inhibition above about 50%
CHOP inh = CHOP inhibition in unfolded protein response; actives 3.8% (n = 220,000); CHO-K1 CHOP-promoter luciferase, tunicamycin-induced, 15-18 h; inhibition, % at 10 µM;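 active = compounds that reduced the stress-induced luciferase reporter signal by more than about 70% of percent inhibition, limit read from the data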
UPR XBP1 act = adaptive UPR (XBP1) activation; activation, % at 20 µM; CHO-XBP1 luciferase reporter, IRE1-XBP1 UPR activation, luminescence; percent of tunicamycin response, DMSO as zero; actives 0.33% (n = 330,000); AID 463104;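 active = versus positive control, 20 µM dose yields 30% or more activation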
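Assay system: CHO-XBP1 luciferase reporter cells; Schedule: 6 h treatment, 37 °C; Detection: glow luminescence from Steady-Glo reagent; Benchmarks: high control tunicamycin 10 µg/mL final, low control DMSO vehicle only.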
CHOP confirm = confirmation of CHOP induction inhibitors; inhibition, % at 10 µM; shares compounds with CHOP inh; actives 45% (n = 2,100); CHO-CHOP promoter luciferase reporter, tunicamycin-induced, luminescence;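 active = mean of three repeat readings of reporter signal inhibition above a set limit, cut at about 70% in these data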
Large screens that a line does not name were inactive (follow-up assays come after a bar, where shown).

COc1ccc(OCc2cccc(C(=O)Nn3cc([N+](=O)[O-])cn3)c2)cc1	CHOP inh 98 | CHOP confirm 123
CCN1C[C@@H]2[C@@H]3C(=O)N(Cc4ccccc4)C(=O)[C@@H]3[C@](Cc3ccccc3)(C1=O)N2C(=O)c1ccc(Br)cc1	none (no result: UPR CHOP act, VLA-4 inh, CHOP inh, UPR XBP1 act)
Cc1ccc(S(=O)(=O)CC#CCOC(=O)c2ccc([N+](=O)[O-])cc2)cc1	CHOP inh 107 (no result: Beta2AR agonist) | CHOP confirm 108
CN1CCN(S(=O)(=O)c2cccc(C(=O)NC3(C)CCS(=O)(=O)C3)c2)CC1 (stereo unspecified)	none (no result: CHOP inh)
COc1ccc(N=Cc2nc(-c3ccccc3)oc2OC(C)=O)cc1	none
CC(C)(C)OC(=O)NOCC(=O)N(Cc1ccccc1)CC(O)COc1ccccc1 (stereo unspecified)	none (no result: CHOP inh)
CC1=CCC[C@@H]2[C@@](C)(CC/C(C)=C/C(=O)O)[C@H](C)CC[C@@]12C	CHOP inh 99 (no result: VLA-4 inh) | CHOP confirm 112
COc1cccc(C(=O)NCC(=O)NCc2cc(=O)n(C)c(=O)n2C)c1	none (no result: CHOP inh)
O=C(N/N=C/C=C/c1ccccc1)NC1CCCCC1	CHOP inh 101 | CHOP confirm inactive
N#CCCN(C(=O)COC(=O)Cc1c[nH]c2ccccc12)c1ccccc1	none (no result: CHOP inh)
CCOC(=O)C1(CCc2ccccc2)CCN(C(=O)Cc2nonc2C)CC1	CHOP inh 103 | CHOP confirm inactive
Cc1ccc(N=CC2=C(O)CC(C)(C)CC2=O)nc1	none
O=C1C(Nc2ccccc2)=C/C(=N/S(=O)(=O)c2cccs2)c2ccccc21	Beta2AR agonist 49, CHOP inh 108 (no result: UPR CHOP act, UPR XBP1 act) | CHOP confirm 112
Cc1cc(/C=N/n2cnnc2)c(C)n1-c1ccc(OCc2ccccc2F)cc1	CHOP inh 111 | CHOP confirm 103
O=C(Nc1cc(S(=O)(=O)Nc2ccc(Cl)cc2)ccc1O)c1ccc(S(=O)(=O)N2CCCCCC2)cc1	none
C/C(=N\NC(=O)CC1N=C(Cc2ccccc2)NNC1=O)c1ccc(Cl)cc1Cl (stereo unspecified)	CHOP inh 99 | CHOP confirm inactive
N#Cc1ccsc1NC(=O)CN1CCN(Cc2ccccc2)CC1	none
O=C(CSCc1ccccc1)N=Nc1c(O)[nH]c2ccccc12	none
O=C1c2ccccc2[C@@H]2C[C@@H](O)[C@H](Nc3ccccc3-c3ccccc3)CCN12	none (no result: VLA-4 inh, CHOP inh)
Cc1cc(=O)[nH]c(N=N/C(=N/Nc2ccc(O)cc2)c2ccccc2)n1	none
Cc1c(N=C2C=C(Br)C(=O)C(Br)=C2)c(=O)n(-c2ccccc2)n1C	none (no result: VLA-4 inh)
O=C(CC1S/C(=N/N=C/c2cccs2)NC1=O)Nc1ccc(Cl)c(Cl)c1 (stereo unspecified)	CHOP inh 104 | CHOP confirm inactive
CCOC(=O)c1ccc(-c2ccc(/C=C(\C#N)C(=O)NCc3cccs3)o2)cc1	CHOP inh 105.0 (no result: UPR CHOP act, UPR XBP1 act) | CHOP confirm inactive
Cc1cc(C)c2c(=O)n(CC(=O)Nc3ccc(Cl)cc3)sc2n1	CHOP inh 104 | CHOP confirm inactive
C=CCOC(=O)C1=C(C)NC(C)=C(C(=O)OCC=C)C1/C=C/c1ccccc1	CHOP inh 100.2 | CHOP confirm 104.9
Oc1ccc(Br)cc1-c1cc(-c2ccccc2F)[nH]n1	CHOP inh 98 | CHOP confirm 100
CCOC(=O)Cc1csc(NC(=O)NC2(C(F)(F)F)Oc3ccc(Cl)cc3O2)n1 (stereo unspecified)	CHOP inh 105 | CHOP confirm 111
CN(C)CCNC(=O)c1sc2nc(-c3ccccc3)cc(C(F)(F)F)c2c1N	none (no result: CHOP inh)
Cc1ccc(OCc2nc(-c3ccc(Cl)cc3)n[nH]2)cc1	CHOP inh 100 | CHOP confirm inactive
CCOc1ccc(N(CC(=O)Nc2cccc(OC)c2)S(=O)(=O)c2c(C)noc2C)cc1	none
O=C(CSc1nnc2ccc(-c3ccc(Br)cc3)nn12)NCC1CCCO1 (stereo unspecified)	none (no result: CHOP inh)
O=C(O)CC(c1ccccc1)N1C(=O)c2cccc([N+](=O)[O-])c2C1=O (stereo unspecified)	none (no result: CHOP inh)
CCCn1c(N)c(N(CCOC)C(=O)c2ccc(N(C)S(=O)(=O)c3ccc(C)cc3)cc2)c(=O)[nH]c1=O	none (no result: CHOP inh)
CCOC(=O)C1=C(COC(=O)[C@@H]2CCCN2S(=O)(=O)c2ccc(C)cc2)NC(=O)NC1C (stereo partly specified)	none (no result: CHOP inh)
COC(=O)c1ccccc1NC1=C/C(=N\S(=O)(=O)c2cccs2)c2ccccc2C1=O	CHOP inh 107 | CHOP confirm 109
CCCn1nc(C(=O)NNC(=O)c2cccc(S(=O)(=O)NC(C)C)c2)c2ccccc2c1=O	none (no result: CHOP inh)
COc1cc(NC(=O)NNC(=O)c2cc3occc3n2C)cc(OC)c1OC	none (no result: CHOP inh)
COc1ccc2sc3c(=O)[nH]c4ccccc4c3c2c1	CHOP inh 97 | CHOP confirm inactive
CC(=O)NCCc1ccc(O)cc1	none
Cc1cc2c(cc1C)CSC(c1c(O)ccc3ccccc13)SC2	CHOP inh 112 | CHOP confirm 116
Cc1cc(NC(=O)c2c(F)cccc2F)n(-c2nc3ccccc3[nH]2)n1	CHOP inh 100 | CHOP confirm inactive
O=C(NCC(c1cccs1)N1CCOCC1)c1ccccc1NS(=O)(=O)c1cccc([N+](=O)[O-])c1 (stereo unspecified)	none
Clc1ccc(CN2CCCCCC2)cc1	none (no result: CHOP inh)
CC1CCC(C(C)C)C(OC(=O)C[n+]2cccc(C(N)=O)c2)C1 (stereo unspecified)	none
COc1ccc(S(=O)(=O)N2CCc3ccccc32)cc1C(=O)NCC(c1ccco1)N1CCCC1 (stereo unspecified)	none (no result: CHOP inh)
Cc1cc(C(C)(C)C)cc(C)c1C[n+]1ccc2ccccc2c1	none (no result: CHOP inh)
Cc1cc(NC(=O)C2CCCCC2)n(-c2nc3ccccc3[nH]2)n1	CHOP inh 102 | CHOP confirm inactive
Cc1ccc(C)c(NC(=O)C2CC3c4ccccc4C2c2ccccc23)c1 (stereo unspecified)	CHOP inh 99 | CHOP confirm inactive
O=C(OCn1ncc(Cl)c(Cl)c1=O)c1cccc(C(F)(F)F)c1	CHOP inh 107 | CHOP confirm 120
Cc1cccc(/C=C2/S/C(=N/N=C3\CC4CCC3(C)C4(C)C)NC2=O)c1 (stereo unspecified)	CHOP inh 105 | CHOP confirm 106
CC1(C)Cc2c(C#N)c(NCc3ccco3)nc(-c3ccco3)c2CO1	none
O=P(OCC1CCCO1)(OCC1CCCO1)OCC1CCCO1 (stereo unspecified)	none (no result: UPR CHOP act, VLA-4 inh, CHOP inh, UPR XBP1 act)
CCCCOP(=O)(OCCCC)C1(NS(=O)(=O)c2ccccc2)C=CC(=O)c2ccccc21 (stereo unspecified)	CHOP inh 96 | CHOP confirm inactive
CC(C)(C)c1ccc(-c2nc(NCc3cccnc3)c3ccccc3n2)cc1	none

Bioassay records as filed in PubChem BioAssay.
